The values that follow come from ChEMBL document CHEMBL1143258, “Biphenyl amide p38 kinase inhibitors 2: Optimisation and SAR” (Bioorg Med Chem Lett, 2008).

What all share (format): ADME, organism-based
Data set [1] can be described thus: Half life in Lewis rat at 1 mg/kg, iv. Set-up: dose 1 mg/kg, route intravenous. Particulars: in vivo. Put shortly: (§1)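 Male Lewis rats were given a single intravenous 1 mg/kg or oral 3 mg/kg dose. Plasma levels were measured by LC-MS/MS on a 5 min formic acid water/acetonitrile gradient. Clearance, steady-state volume, terminal half-life and oral bioavailability were derived from the concentration-time profiles.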

Data set [2] in a line: Volume of distribution at steady state in Lewis rat at 1 mg/kg, iv. Also noted: dose 1 mg/kg, route intravenous. Particulars: in vivo, read-out: Vdss. The essentials:
as §1

Data set [3] can be described thus: Plasma clearance in Lewis rat at 1 mg/kg, iv. Also noted: dose 1 mg/kg, route intravenous. Put shortly: as §1
A short description of data set [4]: Oral bioavailability in Lewis rat at 3 mg/kg. As to conditions: in vivo. The essentials:
as §1

Where only a bound is given, the exact number is not on record here.

In data set [1], `Cc1nnc(-c2ccc(C)c(-c3ccc(C(=O)NCC4CC4)cc3)c2)o1` gave a half-life of 9 h. In addition, the Vd in data set [2] is 2 L/kg. Besides, in data set [3], the clearance is under 10 mL/min/kg. The same compound had a bioavailability in data set [4] of 50%.
